Results on eight molecules are retold here after ChEMBL document CHEMBL2021912, “Synthesis, cytotoxicity and apoptosis of cyclotriphosphazene compounds as anti-cancer agents” (Eur J Med Chem, 2012).

The structures appear in SMILES notation. Calls of active or inactive are those of the source. No cut-off for these calls is given here.

Series [1] in a line: (§1) Cytotoxicity against african green monkey Vero cells after 24 hrs at 37 degC by MTT assay. It counts as cell-based. To be noted: chlorocebus sabaeus, Vero cells; read-out: ID50. The procedure, abridged:
(§2)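 Vero and HT-29 grown in DMEM/10% FBS, Hep2 in EMEM/10% FBS; seeded at 2 × 10^4 (Vero, Hep2) or 3 × 10^4 (HT-29) cells/mL; exposed 24 h to 0.2–50 µg/mL compound, final DMSO 1%; MTT 1 mg/mL 2 h at 37 °C, formazan in DMSO, OD 540 nm; % of DMSO control; ID50 by probit; triplicate wells, three repeats.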
(Tetrazolium dyes change colour on reduction, which living cells bring about.)

A further series concerns Staphylococcus aureus. The series is described as follows: Antibacterial activity against Staphylococcus aureus ATCC 25923 after 18 to 24 hrs by broth microdilution method. It counts as functional. To be noted: read-out: ID50 (the source's name).
The subject of series [2] is HEp-2. The series is described as follows: Cytotoxicity against human Hep2 cells after 24 hrs at 37 degC by MTT assay. The class given is functional. To be noted: for IC50: HEp-2, 24 h, read-out: ID50 (the source's name). In outline:
as §2

The test system of the next series is Pseudomonas aeruginosa. Put plainly: Antibacterial activity against Pseudomonas aeruginosa ATCC 27853 after 18 to 24 hrs by broth microdilution method. It counts as functional. To be noted: read-out: ID50 (the source's name).
The test system of another series is Escherichia coli. Put plainly: Antibacterial activity against Escherichia coli ATCC 35218 after 18 to 24 hrs by broth microdilution method. To be noted: read-out: ID50 (the source's name). It counts as functional. On the technique in general: Broth dilution looks for growth in wells or tubes with falling amounts of substance.
A further series concerns Candida albicans. Put plainly: Antifungal activity against Candida albicans ATCC 10231 after 48 hrs by broth microdilution method. The conditions noted are these: ATCC 10231, 48 h, read-out: ID50 (the source's name). The class given is functional.
The subject of series [3] is HT-29. Put plainly: Cytotoxicity against human HT-29 cells after 24 hrs at 37 degC by MTT assay. It counts as functional. The conditions noted are these: for IC50: HT-29, 24 h, read-out: ID50 (the source's name). In outline: as §2
The test system of a further series is Vero. The series is described as §1. It counts as cell-based. The conditions noted are these: chlorocebus sabaeus, vero, 24 h. In outline: as §2
For series [4], the system named is HEp-2. The series is described as follows: Induction of apoptosis in human Hep2 cells assessed as necrotic cells level after 24 hrs by annexin V-FITC and propidium iodide staining based flow cytometry. The class given is functional. The procedure, abridged:
(§3)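 Hep2 seeded at 2-3 × 10^6 per flask, treated 24 h at several concentrations; cisplatin 200 µM positive control; cells in HEPES pH 7.4/NaCl/CaCl2 buffer stained with annexin V-FITC 100 ng/mL and PI 0.1 µg/mL, 15 min room temperature, dark; flow cytometry quadrants; three experiments in duplicate.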
In general terms: A flow cytometer gives signals particle by particle.

The test system of series [5] is HEp-2. The series is described as follows: Induction of apoptosis in human Hep2 cells assessed as late apoptotic cells level after 24 hrs by annexin V-FITC and propidium iodide staining based flow cytometry. It counts as functional. In outline:
as §3

The subject of series [6] is HEp-2. The series is described as follows: Induction of apoptosis in human Hep2 cells assessed as viable cell level after 24 hrs by annexin V-FITC and propidium iodide staining based flow cytometry. It counts as functional. The procedure, abridged: as §3
Series [7] relates to HEp-2. Put plainly: Induction of apoptosis in human Hep2 cells assessed as early apoptotic cells level after 24 hrs by annexin V-FITC and propidium iodide staining based flow cytometry. It counts as functional. The procedure, abridged: as §3
The subject of series [8] is HT-29. The series is described as follows: Induction of apoptosis in human HT-29 cells assessed as late apoptotic cells level after 24 hrs by annexin V-FITC and propidium iodide staining based flow cytometry. The class given is functional. In outline: (§4)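 HT-29 seeded at 2-3 × 10^6 per flask in 10% FBS-DMEM, treated 24 h at several concentrations; etoposide (12.5–50 µg/mL) positive control; cells in HEPES pH 7.4/NaCl/CaCl2 buffer stained with annexin V-FITC 100 ng/mL and PI 0.1 µg/mL, 15 min room temperature, dark; flow cytometry quadrants; three experiments in duplicate.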

Series [9] deals with HT-29. Put plainly: Induction of apoptosis in human HT-29 cells assessed as necrotic cells level after 24 hrs by annexin V-FITC and propidium iodide staining based flow cytometry. The class given is functional. In outline: as §4
For series [10], the system named is HT-29. Put plainly: Induction of apoptosis in human HT-29 cells assessed as viable cell level after 24 hrs by annexin V-FITC and propidium iodide staining based flow cytometry. The class given is functional. The procedure, abridged:
as §4

The test system of series [11] is HT-29. The series is described as follows: Induction of apoptosis in human HT-29 cells assessed as early apoptotic cells level after 24 hrs by annexin V-FITC and propidium iodide staining based flow cytometry. The class given is functional. The procedure, abridged:
as §4

With `ClP1(Cl)=NP2(=NP(Sc3ccccc3)(Sc3ccccc3)=N1)NCCCN2CCCCN1CCCNP12=NP(Sc1ccccc1)(Sc1ccccc1)=NP(Cl)(Cl)=N2` (stereo unspecified), the CC50 at 24 h in series [1] was determined as 3.35 µM. Moreover, the IC50 was above 250 µg/mL in the series with Staphylococcus aureus; above 250 µg/mL with Pseudomonas aeruginosa; above 250 µg/mL in the series with Escherichia coli; above 250 µg/mL in the series on Candida albicans; 1.96 µM in the series on HT-29 [3]. Moreover, the ID50 entry with HEp-2 [2] was “inactive”.

For `ClP1(Cl)=NP2(=NP(Nc3ccccc3)(Nc3ccccc3)=N1)NCCCN2CCCCN1CCCNP12=NP(Nc1ccccc1)(Nc1ccccc1)=NP(Cl)(Cl)=N2` (stereo unspecified), in the series on Vero, the ID50 entry is recorded as “Non-toxic”. For the same molecule, the IC50 in the series on Staphylococcus aureus, in the series on Pseudomonas aeruginosa, in the series on Escherichia coli and in the series with Candida albicans was above 250 µg/mL each time. Moreover, the ID50 entry in the series with HEp-2 [2] and in the series on HT-29 [3] was “inactive” throughout.

On to `FC1(F)COP2(Cl)=NP(Cl)(=NP3(=N2)NCCCN3CCCCN2CCCNP23=NP2(Cl)=NP(Cl)(=N3)OCC(F)(F)C(F)(F)CO2)OCC1(F)F` (stereo unspecified), for which the CC50 at 24 h in series [1] stood at 1.61 µM. In addition, the IC50 in the series on Staphylococcus aureus is above 250 µg/mL; with HEp-2 [2], 2.63 µM; with Pseudomonas aeruginosa, above 250 µg/mL; in the series on Escherichia coli, above 250 µg/mL; in the series on Candida albicans, above 250 µg/mL. For the same molecule, the ID50 result in the series on HT-29 [3] is “inactive”.

In the case of `FC1(F)COP2(=NP34=NP5(=N2)NCCCN5CCCCN3CCCN4)OCC1(F)F` (stereo unspecified), in series [1], the CC50 at 24 h was determined as 5.41 µM. Also, the IC50 is above 250 µg/mL with Staphylococcus aureus; 3.39 µM in the series with HEp-2 [2]; above 250 µg/mL in the series with Pseudomonas aeruginosa; above 250 µg/mL with Escherichia coli; above 250 µg/mL in the series with Candida albicans. The Activity in the series with HEp-2 [4] is recorded as 1.1%; in the series with HEp-2 [5] it was 5.34%; in the series on HEp-2 [6], 32.78%; in the series with HEp-2 [7] it was 60.78%. The ID50 entry in the series on HT-29 [3] was “inactive”.

In the case of `c1ccc(NP2(Nc3ccccc3)=NP34=NP5(=N2)NCCCN5CCCCN3CCCN4)cc1` (stereo unspecified), the Activity in the series on HT-29 [8] is on record as 0.35%; in the series on HT-29 [9], 1.35%; with HT-29 [10] it was 18.2%; in the series on HT-29 [11], 80.1%. In addition, in series [1], the CC50 at 24 h was determined as 6.55 µM. Moreover, the IC50 in the series with Staphylococcus aureus was above 250 µg/mL; in the series on Pseudomonas aeruginosa it was above 250 µg/mL; with Escherichia coli, above 250 µg/mL; in the series with Candida albicans it was above 250 µg/mL; in the series with HT-29 [3], 4.58 µM. For the same molecule, the ID50 entry with HEp-2 [2] was “inactive”.

On to `CC1(C)COP2(=NP(Cl)(Cl)=NP3(=N2)NCCCN3CCCCN2CCCNP23=NP2(=NP(Cl)(Cl)=N3)OCC(C)(C)CO2)OC1` (stereo unspecified), for which the Activity in the series on HT-29 [8] was 1.97%; in the series on HT-29 [9], 1.41%; with HT-29 [10], 32.84%; in the series with HT-29 [11], 63.78%. In addition, the CC50 at 24 h in series [1] was 2.65 µM. Besides, the IC50 is above 250 µg/mL in the series with Staphylococcus aureus; above 250 µg/mL in the series with Pseudomonas aeruginosa; above 250 µg/mL with Escherichia coli; above 250 µg/mL with Candida albicans; 2.75 µM with HT-29 [3]. In the series with HEp-2 [2], the ID50 result was “inactive”.

Turning to `CC1(C)COP2(=NP34=NP5(=N2)NCCCN5CCCCN3CCCN4)OC1` (stereo unspecified), in series [1], the CC50 at 24 h stood at 5.88 µM. The IC50 with Staphylococcus aureus is above 250 µg/mL; with HEp-2 [2], 3.23 µM; in the series with Pseudomonas aeruginosa, above 250 µg/mL; in the series on Escherichia coli it was above 250 µg/mL; with Candida albicans, above 250 µg/mL. Further, the Activity worked out at 0% with HEp-2 [4], 3.32% with HEp-2 [5], 19.39% in the series on HEp-2 [6] and 77.29% in the series with HEp-2 [7]. Besides, the ID50 result with HT-29 [3] was “inactive”.

In the case of `FC1(F)COP2(=NP(Cl)(Cl)=NP3(=N2)NCCCN3CCCCN2CCCNP23=NP(Cl)(Cl)=NP2(=N3)OCC(F)(F)C(F)(F)CO2)OCC1(F)F` (stereo unspecified), the Activity in the series with HT-29 [8] amounted to 0.53%; with HT-29 [9], 0.8%; in the series on HT-29 [10] it was 17.25%; in the series with HT-29 [11] it was 81.42%. Moreover, in series [1], the CC50 at 24 h worked out at 1.31 µM. Further, the IC50 was above 250 µg/mL with Staphylococcus aureus; above 250 µg/mL with Pseudomonas aeruginosa; above 250 µg/mL in the series with Escherichia coli; above 250 µg/mL with Candida albicans; 2.33 µM in the series with HT-29 [3]. Besides, the ID50 result with HEp-2 [2] was “inactive”.
